Published values gathered from unrelated publications.
Compare with care: the assays were run in different laboratories.
Target: G protein-coupled receptor kinase 3 (GRK3, Homo sapiens, UniProt P35626)
Residues used in one study (P35626 1-688): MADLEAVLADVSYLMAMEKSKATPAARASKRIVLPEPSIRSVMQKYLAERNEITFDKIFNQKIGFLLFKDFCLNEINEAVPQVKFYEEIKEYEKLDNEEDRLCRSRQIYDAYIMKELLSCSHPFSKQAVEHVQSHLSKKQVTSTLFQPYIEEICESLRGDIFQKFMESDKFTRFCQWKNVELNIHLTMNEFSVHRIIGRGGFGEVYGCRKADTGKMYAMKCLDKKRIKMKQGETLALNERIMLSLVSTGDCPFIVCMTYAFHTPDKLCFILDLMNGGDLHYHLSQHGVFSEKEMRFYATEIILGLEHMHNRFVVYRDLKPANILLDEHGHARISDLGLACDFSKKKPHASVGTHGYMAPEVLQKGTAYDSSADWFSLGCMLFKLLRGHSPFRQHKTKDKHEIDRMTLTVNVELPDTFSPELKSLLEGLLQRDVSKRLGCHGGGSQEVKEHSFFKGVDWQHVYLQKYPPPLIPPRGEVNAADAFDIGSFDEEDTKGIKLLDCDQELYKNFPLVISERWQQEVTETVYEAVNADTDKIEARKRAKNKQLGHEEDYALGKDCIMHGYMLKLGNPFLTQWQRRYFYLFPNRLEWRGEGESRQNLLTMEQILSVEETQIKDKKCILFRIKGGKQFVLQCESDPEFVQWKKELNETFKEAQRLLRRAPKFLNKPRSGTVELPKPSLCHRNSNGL

O=C(NCCCN1CCOCC1)c1ccc(Nc2ncc(Cl)c(-c3ccc(Cl)s3)n2)cc1 — remaining binding (binding; competition with immobilised ligand; 1 µM): 51%
CC1CCCN1c1nccc(-c2cnn3ncccc23)n1 (centres unmarked) — remaining binding (binding; 1 µM): 100%
COc1ccc2c(c1)O[C@H](c1ccc(OC)c(OC)c1)C[C@@H]2NC(=O)C1(c2ccc3c(c2)OC(F)(F)O3)CC1 — remaining binding (cell-free assay; competition with immobilised ligand; 1 µM): 100%
Nc1ncc2c(n1)-c1c([nH]c3ccc(C#CC4CC4)cc13)CCCC2 — remaining binding (binding; competition with immobilised ligand; 1 µM): 97%
O=C(Nc1ccc(Oc2ccc(F)cc2)cc1)N1CCc2ncccc2[C@H]1c1ccc(F)cc1 — remaining binding (cell-free assay; competition with immobilised ligand; 1 µM): 95%
O=C(NCC1CCOCC1)c1n[nH]cc1NC(=O)c1c(F)cccc1F — remaining binding (binding; competition with immobilised ligand; 1 µM): 44%
CN(CCCC(F)(F)F)c1nccc(-c2cnn3ncccc23)n1 — remaining binding (binding; 1 µM): 100%
FC(F)(F)c1ccc2c(c1)nc(-c1cccnc1)n2C1CC1 — remaining binding (cell-free assay; competition with immobilised ligand; 1 µM): 76%
C[C@@H](c1ccc(-n2cnc3c(N)ncnc32)cc1)N1CCc2nn(C)c(Cc3ccccc3)c2C1=O — remaining binding (binding; competition with immobilised ligand; 0.1 µM): 87%
COc1ccnn2ncc(-c3ccnc(N(C)C)n3)c12 — remaining binding (binding; 1 µM): 57%
O=C(Nc1cnc(Oc2ccc(F)cc2)nc1)N1CCc2ncccc2[C@@H]1c1ccc(F)cc1 — remaining binding (cell-free assay; competition with immobilised ligand; 1 µM): 96%
CN(c1nccc(-c2cnn3ncccc23)n1)C1CC1 — remaining binding (binding; 1 µM): 100%
C[C@@H](c1cccc(C#N)c1)n1cc(Cl)cc(C(N)=O)c1=N — remaining binding (cell-free assay; competition with immobilised ligand; 1 µM): 81%
C[C@H]1CCN(c2nccc(-c3cnn4ncccc34)n2)C1 — remaining binding (binding; 1 µM): 33%
C[C@H](c1ccnc(Nc2nc3ccc(-c4cc(N(C)C)ncn4)cc3[nH]2)c1)N1CCN(C(=O)CC(F)(F)F)CC1 — remaining binding (cell-free assay; competition with immobilised ligand; 0.1 µM): 100%
Cc1cnc(Nc2ccc(C(=O)N3CCC(N4CCCC4)CC3)cc2)nc1-c1cc2ccccc2s1 — remaining binding (binding; competition with immobilised ligand; 1 µM): 73%
FC(F)(F)Oc1cccc(-c2cnc3ccc(-c4ccncc4)nn23)c1 — remaining binding (cell-free assay; competition with immobilised ligand; 5 µM): 99%
O=C(c1ccc(Nc2ncc(Cl)c(-c3ccc(Cl)s3)n2)cc1)N1CCC(N2CCCC2)CC1 — remaining binding (binding; competition with immobilised ligand; 1 µM): 46%
F[C@@H]1CCN(c2nccc(-c3cnn4ncccc34)n2)C1 — remaining binding (binding; 1 µM): 13%
COc1cnc(Nc2cccc(S(N)(=O)=O)c2)nc1N1CCN(c2ccccc2)C(=O)C1 — remaining binding (binding; competition with immobilised ligand; 1 µM): 70%
